Assay results pooled from the literature.
Lines come from different studies, so protocols differ.
PPO3: PPO3 (Agaricus bisporus, UniProt C7FF04)
HTR2A: 5-hydroxytryptamine receptor 2A (HTR2A, Homo sapiens, UniProt P28223)

| Compound | target | test | conditions | inhibition [%] |
| --- | --- | --- | --- | --- |
| COc1cc(/C=C/C(=O)O)ccc1OCc1cn(CC(=O)Nc2ccccc2)nn1 | PPO3 | enzyme activity, inhibitor | 40 µM | 10.4 |
| COc1cc2c(cc1OC)-c1c(OC)c(OC)cc3c1[C@H](C2)N(C)CC3 (racemic) | HTR2A | ligand displacement, radioligand | 10 µM | 34 |
| CC(C)CC(=O)OC[C@H]1O[C@@](C#N)(c2ccc3c(N)ncnn23)[C@H](O)[C@@H]1O | Adenosine receptor A2a (ADORA2A, Homo sapiens, UniProt P29274) | cell-free assay | 20 µM | 13 |
| COc1cc(/C=C/C(=O)O)ccc1OCc1cn(CC(=O)Nc2ccc([N+](=O)[O-])cc2)nn1 | PPO3 | enzyme activity, inhibitor | 40 µM | 14 |
| COc1cc2c3c(c1OC)-c1c(OC)ccc(Cl)c1CC3N(C)CC2 (racemic) | HTR2A | ligand displacement, radioligand | 10 µM | 70 |
| CC[C@H](C)[C@@H](C(=O)N1CCC[C@H]1c1nccs1)N(C)C(=O)[C@H](CC(C)C)N(C)C(=O)[C@H](Cc1ccc(OC)cc1)N(C)C(=O)/C=C(\C)OC | Cannabinoid receptor 1 (CNR1, Homo sapiens, UniProt P21554) | β-arrestin recruitment, antagonist | 20 µM | 53 |
| c1cncc([C@@H]2CCCN2)c1 | HTR2A | ligand displacement | 50 µM | -7.27 |
| COc1cc(/C=C/C(=O)O)ccc1OCc1cn(CC(=O)Nc2ccccc2Cl)nn1 | PPO3 | enzyme activity, inhibitor | 40 µM | 16.2 |
| COc1cc2c3c(c1OC)-c1c(OC)ccc(O)c1CC3N(C)CC2 (stereo not drawn) | HTR2A | ligand displacement, radioligand | 10 µM | 36 |
| CN1CCC[C@H]1c1cccnc1 | Kappa-type opioid receptor (OPRK1, Homo sapiens, UniProt P41145) | ligand displacement | 50 µM | -10.9 |
| COc1cc(/C=C/C(=O)O)ccc1OCc1cn(CC(=O)Nc2ccc(Cl)cc2Cl)nn1 | PPO3 | enzyme activity, inhibitor | 40 µM | 7.73 |
| CCOC(=O)Cc1c2c3c(cc(OC)c(OC)c3c3cc(OC)c(OC)cc13)CCN2C | HTR2A | ligand displacement, radioligand | 10 µM | 17 |
